The values below come from ChEMBL document CHEMBL4715825, “Synthesis and biological evaluations of marine oxohexadecenoic acids: PPARα/γ dual agonism and anti-diabetic target gene effects” (Eur J Med Chem, 2018).

Calls of active or inactive are those of the source. No cut-off for these calls is given here.

A short description of data set [1]: Cytotoxicity against African green monkey COS-1 cells assessed as cell viability at EC50 concentration for PPAR activation assay by LDH assay. The following applies: chlorocebus aethiops, read-out: Activity. It counts as cell-based. The gist of the method:
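Assayed in the same COS-1 cultures as the Gal4-LBD PPAR reporter assays. Lactate dehydrogenase released into the medium was measured with a commercial kit per the maker's protocol. Absorbance was read at 492/750 nm.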

The target of data set [2] is T1, Retinoic acid receptor RXR-alpha (Homo sapiens) (UniProt P19793).
T1 sequence (whole entry): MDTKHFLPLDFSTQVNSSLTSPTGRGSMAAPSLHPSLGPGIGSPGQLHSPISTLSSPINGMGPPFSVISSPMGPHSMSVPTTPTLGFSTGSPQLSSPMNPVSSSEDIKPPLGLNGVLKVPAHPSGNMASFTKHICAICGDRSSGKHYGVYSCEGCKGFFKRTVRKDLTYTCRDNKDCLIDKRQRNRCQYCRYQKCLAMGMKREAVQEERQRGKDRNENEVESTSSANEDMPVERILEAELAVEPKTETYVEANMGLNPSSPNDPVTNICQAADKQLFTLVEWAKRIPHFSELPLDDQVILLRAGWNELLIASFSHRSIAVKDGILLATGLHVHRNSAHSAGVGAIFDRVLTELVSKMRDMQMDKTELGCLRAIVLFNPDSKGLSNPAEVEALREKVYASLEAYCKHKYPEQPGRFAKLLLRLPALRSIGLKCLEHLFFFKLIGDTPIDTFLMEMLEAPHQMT
Nature of the data set: Agonist activity at recombinant human RXRalpha LBD (202 to 462 residues) expressed in African green monkey COS-1 cells at 25 to 50 uM incubated for 18 hrs by luciferase reporter gene assay. It counts as cell-based. The settings on record: dose 25-50 µM. The gist of the method:
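Transient Gal4 one-hybrid assay in COS-1 cells (7×10^4 per well), transfected 24 h after seeding. Plasmids were Gal4-DBD fused to the human nuclear receptor LBD, a 5×UAS-SV40 luciferase reporter and pRL-CMV Renilla control. Ligand in DMSO (final 0.1%) was added 5 h post-transfection. Dual-luciferase activity was read after 18 h, expressed as RLU, from three biological replicates in quadruplicate.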
A general note: A reporter such as luciferase makes a cellular process visible.

Data set [3] deals with T2, Peroxisome proliferator-activated receptor alpha (Homo sapiens) (UniProt Q07869).
T2 sequence (whole entry): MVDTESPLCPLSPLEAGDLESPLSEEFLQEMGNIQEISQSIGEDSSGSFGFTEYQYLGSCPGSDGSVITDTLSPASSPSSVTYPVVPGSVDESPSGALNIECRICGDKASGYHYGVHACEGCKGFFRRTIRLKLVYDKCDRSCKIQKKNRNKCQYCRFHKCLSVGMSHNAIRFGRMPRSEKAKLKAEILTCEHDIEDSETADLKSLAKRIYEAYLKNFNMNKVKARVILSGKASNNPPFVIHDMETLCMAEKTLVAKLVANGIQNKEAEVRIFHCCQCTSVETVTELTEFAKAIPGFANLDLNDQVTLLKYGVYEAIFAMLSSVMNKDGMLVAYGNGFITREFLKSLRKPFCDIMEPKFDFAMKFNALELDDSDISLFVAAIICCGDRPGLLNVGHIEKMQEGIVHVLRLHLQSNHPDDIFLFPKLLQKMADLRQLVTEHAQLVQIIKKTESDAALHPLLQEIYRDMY
The data set can be described thus: Agonist activity at human PPARalpha in 8 day differentiated human SGBS cells assessed as increase in ADIPOQ gene expression at 25 uM incubated for 24 hrs by SYBR-green based qPCR analysis. It counts as cell-based. The gist of the method: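 SGBS preadipocytes were seeded at passage P6-P8 and grown to confluence. They were differentiated for 4 days in Quickdiff (3FC plus dexamethasone, IBMX and rosiglitazone), then kept in 3FC with medium renewed every fourth day. On day 8, cells were stimulated for 24 h in 3FC with compound:BSA or rosiglitazone. SYBR-green qPCR used gene-specific primers. Data are mean ± SEM of three biological replicates in duplicate.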

Data set [4] deals with SGBS. Nature of the data set: Induction of adipogenesis in 8 day differentiated human SGBS cells assessed as increase in ADIPOQ mRNA expression at 25 uM measured over 12 days by qRT-PCR analysis. It counts as functional, cell-based. The settings on record: time 12.0 day. The procedure, abridged:
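SGBS cells were grown to confluence (day 0). Quickdiff medium was supplemented with compound or rosiglitazone for 4 days, followed by 3FC medium. DMSO or DMSO:BSA served as control. RNA was harvested on days 0, 4, 8 and 12, and expression was measured by SYBR-green qPCR. Data are mean ± SEM of at least three biological replicates in duplicate.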
(Real-time PCR tracks product formation cycle by cycle.)

The test system of data set [5] is SGBS. Nature of the data set: Induction of adipogenesis in 8 day differentiated human SGBS cells assessed as upregulation of steroid biosynthesis genes at 25 uM incubated for 8 days by Illumina sequencing method. It counts as functional, cell-based. The procedure, abridged:
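SGBS cells were differentiated for 8 days: Quickdiff for days 0-4 with 2 µM rosiglitazone or 25 µM oxo-fatty acid:BSA, then 3FC. Total RNA was extracted (RIN 9.80-10.00) and strand-specific TruSeq libraries were sequenced on NextSeq 500 (2×75 bp paired-end). Reads were aligned to hg19 and quantified as RPKM. Data were expressed as log2 fold over day-0 cells (n = 2-4) and grouped into KEGG gene sets.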

For data set [6], the system named is SGBS. The data set can be described thus: Effect on diabetic complication pathway in 8 day differentiated human SGBS cells assessed as downregulation of TNF signalling genes at 25 uM incubated for 8 days by Illumina sequencing method. It counts as functional, cell-based. The procedure, abridged: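 SGBS cells were differentiated 4 days in Quickdiff supplemented with compound:BSA or rosiglitazone, then 4 days in 3FC. Total RNA was extracted, and strand-specific TruSeq libraries were sequenced on NextSeq 500 (2×75 bp paired-end). Reads were aligned to hg19 with Tophat/Bowtie and counted as RPKM by Cufflinks. Values are log2 fold over day 0 cells, grouped into KEGG gene sets (n = 2-4).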

The target of data set [7] is T3, Peroxisome proliferator-activated receptor gamma (Homo sapiens) (UniProt P37231).
T3 sequence (whole entry): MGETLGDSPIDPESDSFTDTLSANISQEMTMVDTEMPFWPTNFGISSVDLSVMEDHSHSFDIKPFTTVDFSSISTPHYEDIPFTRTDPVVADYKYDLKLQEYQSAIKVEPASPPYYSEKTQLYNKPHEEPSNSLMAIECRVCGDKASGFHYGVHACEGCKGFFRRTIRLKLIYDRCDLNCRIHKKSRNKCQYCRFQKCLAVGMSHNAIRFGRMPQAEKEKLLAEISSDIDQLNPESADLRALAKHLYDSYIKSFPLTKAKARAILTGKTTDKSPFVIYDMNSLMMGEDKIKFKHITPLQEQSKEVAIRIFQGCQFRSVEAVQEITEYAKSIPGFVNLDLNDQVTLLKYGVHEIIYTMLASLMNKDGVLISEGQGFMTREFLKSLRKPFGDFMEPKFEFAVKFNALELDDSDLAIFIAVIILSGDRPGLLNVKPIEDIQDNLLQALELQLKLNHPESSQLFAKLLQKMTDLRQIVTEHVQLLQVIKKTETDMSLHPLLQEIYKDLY
Nature of the data set: Agonist activity at human PPARgamma in 8 day differentiated human SGBS cells assessed as increase in leptin gene expression at 25 uM incubated for 24 hrs by SYBR-green based qPCR analysis. It counts as cell-based. The settings on record: filed as agonist.

In the case of `CCCCCCCC(=O)/C=C/CCCCCC(=O)O`, the viability in data set [1] is over 95%. Also, the result in data set [2] and in data set [3] was inactive. In addition, the result (in the data set with SGBS [4]; with SGBS [5]; with SGBS [6]; in data set [7]) was Active.

For the molecule `CCCCC/C=C/C(=O)CCCCCCCC(=O)O`, the viability in data set [1] was over 95%. Besides, the result in data set [2] and in data set [3] was inactive. The outcome (with SGBS [4]; in the data set on SGBS [5]; in the data set with SGBS [6]; in data set [7]) was Active.
